Results published in ChEMBL document CHEMBL1125331, “6-Hydroxy-3-n-propyl-2,3,4,5-tetrahydro-1H-3-benzazepine and analogs: new centrally acting 5-HT1A receptor agonists” (J Med Chem, 1992).
pIC50: −log10 of the molar value.

Tests used:
[1] = test system: Rattus norvegicus; assay: Effect evaluated in vivo on 5-HTP accumulation in corpus striatum at a dose 25 umol/kg (s.c.); type: functional
How it was run: (§1)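 Male Sprague-Dawley rats (200–300 g) were pretreated with reserpine 5 mg/kg sc 18 h beforehand. Test drug was given at neutral pH, 5 mL/kg. Aromatic amino acid decarboxylase was blocked with NSD 1015. 5-HTP in the dissected brain region was assayed by HPLC with electrochemical detection.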

[2] = test system: Rattus norvegicus; assay: Effect evaluated in vivo on 5-HTP accumulation in limbic system at a dose 0.39 umol/kg (s.c.); type: functional; how it was run: as §1
[3] = molecular target: D(2) dopamine receptor (Rattus norvegicus, UniProt P61169); assay: Inhibitory activity against Dopamine receptor D2 in rats using [3H]spiperone as radioligand
How it was run: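 Rat striatal membranes in 50 mM potassium phosphate buffer pH 7.4 were incubated with 0.5 nM [3H]spiperone for 10 min at 37 °C. Specific binding was defined with 10 μM 6,7-ADTN.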

[4] = molecular target: T1, 5-hydroxytryptamine receptor 1A (Rattus norvegicus, UniProt P19327); assay: Inhibitory activity against 5-hydroxytryptamine 1A receptor in rats, using [3H]8-OH-DPAT as radioligand
T1 sequence (P19327 whole entry): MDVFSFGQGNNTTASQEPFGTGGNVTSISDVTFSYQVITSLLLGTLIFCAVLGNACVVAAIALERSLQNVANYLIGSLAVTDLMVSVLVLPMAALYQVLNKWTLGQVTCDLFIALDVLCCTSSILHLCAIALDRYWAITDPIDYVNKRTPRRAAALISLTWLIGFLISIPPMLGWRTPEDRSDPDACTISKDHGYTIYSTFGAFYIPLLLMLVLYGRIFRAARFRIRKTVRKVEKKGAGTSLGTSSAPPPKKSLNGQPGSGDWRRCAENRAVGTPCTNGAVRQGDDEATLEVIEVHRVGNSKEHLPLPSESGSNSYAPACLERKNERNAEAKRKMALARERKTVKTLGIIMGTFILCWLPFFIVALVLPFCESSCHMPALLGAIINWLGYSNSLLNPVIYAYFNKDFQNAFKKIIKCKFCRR
How it was run: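 Rat whole-brain membranes (minus brainstem and cerebellum) in 50 mM Tris pH 8.0 with 120 mM NaCl, 4 mM CaCl2, 4 mM MgCl2 and 10 μM pargyline. Rapid filtration, then scintillation counting. Nonspecific binding defined with 10 μM 5-HT. IC50 by semi-log plot and linear regression.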

[5] = test system: Rattus norvegicus; assay: Effect evaluated in vivo on NE synthesis in NE-rich hemispheres at a 0.20 dose uM/kg(sc); type: functional
How it was run: (§2)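 Rats pretreated with reserpine 5 mg/kg sc 18 h before received test compound sc at 5 mL/kg in neutral solution. After decarboxylase inhibition with NSD 1015, dopa accumulation in hemispheres (mainly cortex) was measured by HPLC-electrochemical detection as an index of NE synthesis. Dose-response used 4–6 dose levels, n = 4.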

[6] = test system: Rattus norvegicus; assay: Effect evaluated in vivo on 5-HTP accumulation in corpus striatum at a dose 0.20 umol/kg (s.c.); type: functional; how it was run: as §1
[7] = test system: Rattus norvegicus; assay: Effect evaluated in vivo on 5-HTP accumulation in corpus striatum at a dose 6.25 umol/kg (s.c.); type: functional; how it was run: as §1
[8] = test system: Rattus norvegicus; assay: Effect evaluated in vivo on 5-HTP accumulation in corpus striatum after subcutaneous administration; type: functional; conditions: sc; how it was run: as §1
[9] = test system: Rattus norvegicus; assay: Effect evaluated in vivo on NE synthesis in NE-rich hemispheres at a 6.25d ose uM/kg(sc); type: functional; how it was run: as §2
[10] = test system: Rattus norvegicus; assay: Effect evaluated in vivo on 5-HTP accumulation in limbic system at a dose 0.20 umol/kg (s.c.); type: functional; how it was run: as §1
[11] = test system: Rattus norvegicus; assay: Effect evaluated in vivo on 5-HTP accumulation in limbic system at a dose 6.25 umol/kg (s.c.); type: functional
How it was run: (§3)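 Male Sprague-Dawley rats (200–300 g) were pretreated with reserpine 5 mg/kg sc 18 h before. Test compound was given sc at 5 mL/kg in neutral solution. 5-HT synthesis rate was indexed by […] 5-HTP accumulation after decarboxylase inhibition with NSD 1015, measured by HPLC-electrochemical detection. Dose-response used 4–6 dose levels, n = 4.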

[12] = test system: Rattus norvegicus; assay: Effect evaluated in vivo on NE synthesis in NE-rich hemispheres at a 0.39 dose uM/kg(sc); type: functional; how it was run: as §2
[13] = test system: Rattus norvegicus; assay: Effect evaluated in vivo on 5-HTP accumulation in limbic system after subcutaneous administration; type: functional; conditions: sc; how it was run: as §1
[14] = test system: Rattus norvegicus; assay: Effect evaluated in vivo on NE synthesis in NE-rich hemispheres after subcutaneous administration; type: functional; conditions: sc; how it was run: as §2
[15] = test system: Rattus norvegicus; assay: Effect evaluated in vivo on 5-HTP accumulation in limbic system at a dose 25 umol/kg (s.c.); type: functional; how it was run: as §3
[16] = test system: Rattus norvegicus; assay: Effect evaluated in vivo on 5-HTP accumulation in limbic system at a dose 1.56 umol/kg (s.c.); type: functional; how it was run: as §3
[17] = test system: Rattus norvegicus; assay: The compound was tested in vivo for locomotor activity in rats at 25 umol/kg after subcutaneous administration; type: functional
How it was run: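 Male Sprague-Dawley rats received reserpine 5 mg/kg sc in the neck 18 h before testing. Test compound was given sc in the neck (n = 4). Rats were placed singly in photocell motility meters immediately after dosing, and counts were accumulated over 30 min (tests 9 a.m.–1 p.m.). Gross behaviour, including 5-HT syndrome, was observed throughout.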

[18] = test system: Rattus norvegicus; assay: Effect evaluated in vivo on NE synthesis in NE-rich hemispheres at a 25 dose uM/kg(sc); type: functional; how it was run: as §2
[19] = test system: Rattus norvegicus; assay: Effect evaluated in vivo on NE synthesis in NE-rich hemispheres at a 1.56 dose uM/kg(sc); type: functional; how it was run: as §2
[20] = test system: Rattus norvegicus; assay: Effect evaluated in vivo on 5-HTP accumulation in corpus striatum at a dose 0.39 umol/kg (s.c.); type: functional; how it was run: as §1
[21] = test system: Rattus norvegicus; assay: The compound was tested in vivo for locomotor activity in rats at 0.2 umol/kg after subcutaneous administration
[22] = test system: Rattus norvegicus; assay: Effect evaluated in vivo on 5-HTP accumulation in limbic system at a dose 50 umol/kg (s.c.); type: functional; how it was run: as §3
[23] = test system: Rattus norvegicus; assay: Effect evaluated in vivo on 5-HTP accumulation in corpus striatum at a dose 12.5 umol/kg (s.c.); type: functional; how it was run: as §1
[24] = test system: Rattus norvegicus; assay: Effect evaluated in vivo on 5-HTP accumulation in corpus striatum at a dose 50 umol/kg (s.c.); type: functional; how it was run: as §1
[25] = test system: Rattus norvegicus; assay: Effect evaluated in vivo on 5-HTP accumulation in corpus striatum at a dose 3.1 umol/kg (s.c.); type: functional; how it was run: as §1
[26] = test system: Rattus norvegicus; assay: Effect evaluated in vivo on 5-HTP accumulation in limbic system at a dose 0.78 umol/kg (s.c.); type: functional; how it was run: as §1
[27] = test system: Rattus norvegicus; assay: Effect evaluated in vivo on 5-HTP accumulation in NE-rich hemispheres at a 3.1 dose uM/kg(sc); type: functional; how it was run: as §1
[28] = test system: Rattus norvegicus; assay: Effect evaluated in vivo on 5-HTP accumulation in limbic system at a dose 12.5 umol/kg (s.c.); type: functional; how it was run: as §3
[29] = test system: Rattus norvegicus; assay: Effect evaluated in vivo on 5-HTP accumulation in NE-rich hemispheres at a 12.5 dose uM/kg(sc); type: functional; how it was run: as §1
[30] = test system: Rattus norvegicus; assay: Effect evaluated in vivo on 5-HTP accumulation in NE-rich hemispheres at a 50 dose uM/kg(sc); type: functional; how it was run: as §1
[31] = test system: Rattus norvegicus; assay: Effect evaluated in vivo on 5-HTP accumulation in corpus striatum at a dose 0.78 umol/kg (s.c.); type: functional; how it was run: as §1
[32] = test system: Rattus norvegicus; assay: Effect evaluated in vivo on 5-HTP accumulation in NE-rich hemispheres at a 0.20 dose uM/kg(sc); type: functional; how it was run: as §1
[33] = test system: Rattus norvegicus; assay: Effect evaluated in vivo on 5-HTP accumulation in NE-rich hemispheres at a 0.78 dose uM/kg(sc); type: functional; how it was run: as §1
[34] = test system: Rattus norvegicus; assay: Effect evaluated in vivo on 5-HTP accumulation in limbic system at a dose 3.1 umol/kg (s.c.); type: functional; how it was run: as §3
[35] = test system: Rattus norvegicus; assay: Effect evaluated in vivo on 5-HTP accumulation in NE-rich hemispheres at a 0.80 dose uM/kg(sc); type: functional; how it was run: as §1
[36] = test system: Rattus norvegicus; assay: Effect evaluated in vivo on 5-HTP accumulation in NE-rich hemispheres after subcutaneous administration; type: functional; conditions: sc; how it was run: as §1
[37] = test system: Rattus norvegicus; assay: Effect evaluated in vivo on 5-HTP accumulation in corpus striatum at a dose 0.80 umol/kg (s.c.); type: functional; how it was run: as §1
[38] = test system: Rattus norvegicus; assay: Effect evaluated in vivo on 5-HTP accumulation in limbic system at a dose 0.80 umol/kg (s.c.); type: functional; how it was run: as §3

D(2) dopamine receptor, sequence (P61169 whole entry): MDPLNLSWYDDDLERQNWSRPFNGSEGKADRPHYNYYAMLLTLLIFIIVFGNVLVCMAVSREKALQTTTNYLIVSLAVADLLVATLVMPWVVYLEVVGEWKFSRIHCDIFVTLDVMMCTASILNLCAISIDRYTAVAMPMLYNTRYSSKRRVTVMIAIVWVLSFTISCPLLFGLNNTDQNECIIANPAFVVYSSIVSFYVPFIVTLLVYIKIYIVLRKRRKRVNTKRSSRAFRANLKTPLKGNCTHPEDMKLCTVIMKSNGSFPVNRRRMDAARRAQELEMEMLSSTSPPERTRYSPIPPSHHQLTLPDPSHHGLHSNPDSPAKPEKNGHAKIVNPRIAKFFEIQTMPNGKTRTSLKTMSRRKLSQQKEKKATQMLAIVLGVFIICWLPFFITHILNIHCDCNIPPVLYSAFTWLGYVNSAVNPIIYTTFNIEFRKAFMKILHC

SMILES | pIC50 [3] | pIC50 [4] | Control [6] | ED50 [8] | Control [10] | ED50 [13] | Locomotor activity [21] | Control [22] | Control [23] | Control [24] | Control [25] | Control [28] | Control [29] | Control [30] | Control [34] | also measured
CCCN1CCc2cccc(O)c2CC1 | < 4.00 | 7.09 | 125% | 2.2 µmol/kg | 117% | 1.3 µmol/kg | – | – | – | – | – | – | – | – | – | Control [1]: 75%; Control [2]: 129%; Control [5]: 115%; Control [7]: 67%; Control [9]: 53%; Control [11]: 51%; Control [12]: 129%; ED50 [14]: 1.4 µmol/kg; Control [15]: 76%; Control [16]: 70%; Locomotor activity [17]: 102; Control [18]: 72%; Control [19]: 73%; Control [20]: 135%
COc1cccc2c1CCN(C)CC2 | 5.64 | 6.32 | 98% | – | 110% | – | 8 | 67% | 74% | 72% | 89% | 86% | 76% | 80% | 108% | Control [26]: 93%; Control [27]: 93%; Control [31]: 97%; Control [32]: 126%; Control [33]: 81%
CCCCN1CCc2ccc(O)cc2CC1 | – | – | – | – | – | – | – | 119% | – | 106% | – | – | – | 114% | – | –
CCN1CCc2cccc(O)c2CC1 | 4.85 | 6.20 | – | 6.5 µmol/kg | – | 5 µmol/kg | 31 | 46% | 56% | 54% | 96% | 48% | 49% | 48% | 89% | Control [35]: 108 µM/kg; ED50 [36]: 6 µmol/kg; Control [37]: 100%; Control [38]: 99%
